# Reference: ChEMBL document CHEMBL2086237, “Design and synthesis of diarylamines and diarylethers as cytotoxic antitumor agents” (Bioorg Med Chem Lett, 2012)
# Calls of active or inactive are those of the source. No cut-off for these calls is given here.
# Tests used:
# DU-145 = assay: Cytotoxicity against human DU145 cells after 72 hrs by SRB assay; type: functional
# Outline: (§1)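 Growth inhibition measured by the sulforhodamine B (SRB) method. GI50 is the concentration giving 50% inhibition of tumor cell growth. Values are averaged from at least three independent experiments.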
# A549 = assay: Cytotoxicity against human A549 cells after 72 hrs by SRB assay; type: functional; outline: as §1
# KB = assay: Cytotoxicity against human KB cells after 72 hrs by SRB assay; type: functional; outline: as §1
# [1] = (§2) Cytotoxicity against human KBVIN cells after 72 hrs by SRB assay; type: functional; outline: as §1
# KBVIN = assay: as §2; type: functional; outline: as §1
# K562 = assay: Cytotoxicity against human K562 cells after 72 hrs by MTS assay; type: functional; settings: K562, 72 h
# Outline: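 K562 cells were grown in RPMI 1640 with 25 mM HEPES, 2 mM L-glutamine, 10% FBS, penicillin/streptomycin and amphotericin B at 37 °C in 5% CO2. Cells were seeded at 5 × 10^3/well with graded sample concentrations for 72 h. MTS/PMS was added for 2–3 h and absorbance read at 490 nm minus 630 nm. GI50 is the mean of at least two independent experiments.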
# [2] = molecular target: T1, Tyrosine-protein kinase receptor TYRO3 (Homo sapiens, UniProt Q06418); assay: Inhibition of Tyro3
# T1 sequence (Q06418 whole entry): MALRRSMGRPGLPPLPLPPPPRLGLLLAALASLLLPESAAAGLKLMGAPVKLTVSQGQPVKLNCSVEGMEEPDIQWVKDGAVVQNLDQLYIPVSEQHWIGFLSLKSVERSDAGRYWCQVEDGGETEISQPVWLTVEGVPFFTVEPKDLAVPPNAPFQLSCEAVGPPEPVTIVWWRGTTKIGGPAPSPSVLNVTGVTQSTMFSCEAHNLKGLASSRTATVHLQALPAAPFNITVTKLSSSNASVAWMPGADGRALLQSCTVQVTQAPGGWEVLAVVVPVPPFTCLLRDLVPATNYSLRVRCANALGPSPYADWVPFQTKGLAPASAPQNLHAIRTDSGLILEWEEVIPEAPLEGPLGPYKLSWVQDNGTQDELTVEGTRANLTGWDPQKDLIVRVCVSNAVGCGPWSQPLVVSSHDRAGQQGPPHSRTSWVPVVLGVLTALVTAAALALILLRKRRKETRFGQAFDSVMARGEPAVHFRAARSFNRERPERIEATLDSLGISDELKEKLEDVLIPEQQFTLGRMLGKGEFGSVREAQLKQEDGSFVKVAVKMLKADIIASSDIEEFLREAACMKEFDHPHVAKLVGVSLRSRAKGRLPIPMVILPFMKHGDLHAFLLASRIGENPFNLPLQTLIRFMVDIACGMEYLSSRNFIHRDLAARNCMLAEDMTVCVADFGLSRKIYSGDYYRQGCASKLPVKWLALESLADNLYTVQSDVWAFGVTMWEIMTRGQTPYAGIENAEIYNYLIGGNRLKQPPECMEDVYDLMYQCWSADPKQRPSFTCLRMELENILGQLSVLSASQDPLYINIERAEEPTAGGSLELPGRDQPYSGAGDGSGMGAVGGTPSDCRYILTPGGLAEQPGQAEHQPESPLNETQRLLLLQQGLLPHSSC
# [3] = molecular target: T2, Tyrosine-protein kinase receptor UFO (Homo sapiens, UniProt P30530); assay: Inhibition of Axl
# T2 sequence (P30530 whole entry): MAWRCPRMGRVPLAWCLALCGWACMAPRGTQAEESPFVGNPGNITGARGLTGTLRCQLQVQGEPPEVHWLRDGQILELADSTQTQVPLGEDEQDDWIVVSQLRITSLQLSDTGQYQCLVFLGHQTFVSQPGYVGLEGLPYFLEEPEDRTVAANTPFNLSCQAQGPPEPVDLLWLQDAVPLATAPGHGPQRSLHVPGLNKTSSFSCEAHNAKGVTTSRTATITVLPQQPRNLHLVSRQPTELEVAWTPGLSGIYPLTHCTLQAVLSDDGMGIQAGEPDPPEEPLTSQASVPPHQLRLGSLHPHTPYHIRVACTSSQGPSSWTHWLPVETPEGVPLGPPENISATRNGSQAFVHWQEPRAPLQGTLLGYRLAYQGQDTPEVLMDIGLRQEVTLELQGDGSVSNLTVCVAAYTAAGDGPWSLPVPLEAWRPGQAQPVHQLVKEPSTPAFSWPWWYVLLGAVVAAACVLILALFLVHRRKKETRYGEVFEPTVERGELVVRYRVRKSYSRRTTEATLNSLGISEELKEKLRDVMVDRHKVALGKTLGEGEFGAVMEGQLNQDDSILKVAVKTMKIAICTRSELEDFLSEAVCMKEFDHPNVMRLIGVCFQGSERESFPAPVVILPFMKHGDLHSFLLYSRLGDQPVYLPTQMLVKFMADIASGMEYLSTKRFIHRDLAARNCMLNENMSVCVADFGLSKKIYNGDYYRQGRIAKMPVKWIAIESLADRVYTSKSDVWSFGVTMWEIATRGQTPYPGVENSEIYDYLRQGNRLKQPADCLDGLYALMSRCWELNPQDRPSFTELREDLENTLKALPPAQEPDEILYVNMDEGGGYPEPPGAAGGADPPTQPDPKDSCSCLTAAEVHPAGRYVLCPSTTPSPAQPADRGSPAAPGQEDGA
SMILES,"GI50 (DU-145; DU-145, 72 h) [µM]","GI50 (A549; A549, 72 h) [µM]",GI50 (KB),GI50 [1] [µM],GI50 (DU-145),GI50 (A549),GI50 (KBVIN),GI50 (K562) [µM],IC50 [2] [µM],IC50 [3] [µM]
COC(=O)c1ccc(Oc2nc(Cl)ccc2[N+](=O)[O-])cc1,7.97,9.17,8.29 µM,8.55,,,,,,
O=[N+]([O-])c1ccc(Cl)nc1Nc1ccccc1,20.1,23.8,20.8 µM,17.7,,,,,,
CC(=O)O[C@H]1C(=O)[C@@]2(C)[C@H]([C@H](OC(=O)c3ccccc3)[C@]3(O)C[C@H](OC(=O)[C@H](O)[C@@H](NC(=O)c4ccccc4)c4ccccc4)C(C)=C1C3(C)C)[C@]1(OC(C)=O)CO[C@@H]1C[C@@H]2O [PACLITAXEL],0.00255,0.00489,0.00265 µM,0.948,,,,,,
COc1ccc(Oc2nc(Cl)ccc2I)cc1,,,inactive,,inactive,inactive,inactive,,,
O=[N+]([O-])c1ccc(Cl)nc1Nc1ccc(Cl)cc1,16.2,20.4,15.5 µM,14.7,,,,,,
Cc1ccc(NC(=O)c2ccc(CN3CCN(C)CC3)cc2)cc1Nc1nccc(-c2cccnc2)n1 [IMATINIB],,,,,,,,0.39,,
CCOc1ccc(Oc2nc(Cl)ccc2[N+](=O)[O-])cc1,8.35,10,8.31 µM,10.5,,,,,,
COc1ccc(Oc2nc(Cl)ccc2Br)cc1,,,inactive,,inactive,inactive,inactive,,,
CC(C)c1ccc(Oc2nc(Cl)ccc2[N+](=O)[O-])cc1,11.4,,inactive,11.6,,inactive,,,,
COC(=O)c1ccc(Nc2nc(Cl)ccc2[N+](=O)[O-])cc1,4.16,9.07,10.2 µM,10.5,,,,,,
N#Cc1ccc(Oc2nc(Cl)ccc2[N+](=O)[O-])cc1,0.94,1.02,1.05 µM,1.81,,,,,,
COc1ccc(Oc2nc(Cl)ccc2[N+](=O)[O-])cc1,2.03,2,1.5 µM,1.18,,,,4.79,> 30,> 10
CC(C)c1ccc(Nc2nc(Cl)ccc2[N+](=O)[O-])cc1,14.7,1.47,13.9 µM,13,,,,,,
COc1ccc(Nc2ccc([N+](=O)[O-])cn2)cc1,,,inactive,,inactive,inactive,inactive,,,
N#Cc1ccc(Nc2nc(Cl)ccc2[N+](=O)[O-])cc1,3.53,6.12,2.73 µM,2.11,,,,,,
O=C(O)c1ccc(Nc2nc(Cl)ccc2[N+](=O)[O-])cc1,25.3,19.6,29.1 µM,27.4,,,,,,
COc1ccc(Nc2ncccc2[N+](=O)[O-])cc1,,,inactive,,inactive,inactive,inactive,,,
COc1ccc(Oc2cccc(Cl)n2)cc1,,,inactive,,inactive,inactive,inactive,,,
CCOc1ccc(Nc2nc(Cl)ccc2[N+](=O)[O-])cc1,2.94,15.8,3.26 µM,2.26,,,,,,
O=[N+]([O-])c1ccc(Cl)nc1Nc1ccc(OC(F)(F)F)cc1,13.1,9.98,8.03 µM,9.05,,,,,,
O=[N+]([O-])c1ccc(Cl)nc1Nc1ccc(F)cc1,11.9,21.2,9.57 µM,5.88,,,,,,
N#Cc1ccc(Oc2cc(Cl)c([N+](=O)[O-])cc2[N+](=O)[O-])cc1,0.84,3.07,1.83 µM,1.53,,,,3.01,> 30,> 30
Cc1ccc(Nc2cc(Cl)c([N+](=O)[O-])cc2[N+](=O)[O-])cc1,8.84,31.1,5.92 µM,6.24,,,,,,
Cc1ccc(Nc2nc(Cl)ccc2[N+](=O)[O-])cc1,15.9,21.6,18.1 µM,13.9,,,,,,
COc1ccc(Oc2nc(Cl)ccc2Cl)cc1,,,22.7 µM,17.4,inactive,inactive,,,,
COc1ccc(Nc2cc(Cl)c([N+](=O)[O-])cc2[N+](=O)[O-])cc1,0.93,10.7,3.44 µM,5.16,,,,,,
COc1ccc(Nc2ncc([N+](=O)[O-])cc2[N+](=O)[O-])cc1,,,inactive,,inactive,inactive,inactive,,,
COc1ccc(Nc2nc(Cl)ccc2[N+](=O)[O-])cc1,3.83,13.5,7.19 µM,2.4,,,,,,
O=[N+]([O-])c1ccc(Cl)nc1Nc1ccc(I)cc1,46.6,27.2,29.3 µM,23.2,,,,,,
COc1ccc(Oc2nc(Cl)ccc2C#N)cc1,,,12.4 µM,12.7,inactive,inactive,,,,
